# Most compounds without a hit are left out; they make up all but 1.8% or so of the library.
# hiPSC survival: enhancers of human iPSC single-cell survival | hiPSC single-cell survival, ATPlite luminescence; 100% = ROCK inhibitor wells, 0% = DMSO | survival enhancement, % at 20 µM | 360,000 compounds, 0.044% hits | AID 602274; in the data active means survival enhancement above about 18%;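 further: cells exposed to compounds for 16 hours before the ATP read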
# Ecoli rRNA inh: selective bacterial rRNA inhibition in E. coli | GFP signal change (wild-type ribosome), % (concentration not given with the values) | E. coli WT GFP vs humanized-ribosome RFP mutants, fluorescence, 24 h; stronger effect = lower value; DMSO median 0, no signal -100 | 350,000 compounds, 1.6% hits;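 active means significant combined selectivity score with lowered wild-type GFP, culture density cut under 30%, mutant RFP and density less affected; inactive means any of these conditions unmet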
# DAGLB inh: blocks human DAGLB lipase activity; Q8NCG7; HEK293T DAGLB membrane lysate, EnzChek fluorogenic substrate; inhibition, % at 5.17 µM; 340,000 compounds, 0.059% hits; AID 504411; in the data active means inhibition above about 34%;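 further: 0% = enzyme with vehicle and 100% = wells lacking enzyme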
# Target sequence (Q8NCG7 whole entry, looked up): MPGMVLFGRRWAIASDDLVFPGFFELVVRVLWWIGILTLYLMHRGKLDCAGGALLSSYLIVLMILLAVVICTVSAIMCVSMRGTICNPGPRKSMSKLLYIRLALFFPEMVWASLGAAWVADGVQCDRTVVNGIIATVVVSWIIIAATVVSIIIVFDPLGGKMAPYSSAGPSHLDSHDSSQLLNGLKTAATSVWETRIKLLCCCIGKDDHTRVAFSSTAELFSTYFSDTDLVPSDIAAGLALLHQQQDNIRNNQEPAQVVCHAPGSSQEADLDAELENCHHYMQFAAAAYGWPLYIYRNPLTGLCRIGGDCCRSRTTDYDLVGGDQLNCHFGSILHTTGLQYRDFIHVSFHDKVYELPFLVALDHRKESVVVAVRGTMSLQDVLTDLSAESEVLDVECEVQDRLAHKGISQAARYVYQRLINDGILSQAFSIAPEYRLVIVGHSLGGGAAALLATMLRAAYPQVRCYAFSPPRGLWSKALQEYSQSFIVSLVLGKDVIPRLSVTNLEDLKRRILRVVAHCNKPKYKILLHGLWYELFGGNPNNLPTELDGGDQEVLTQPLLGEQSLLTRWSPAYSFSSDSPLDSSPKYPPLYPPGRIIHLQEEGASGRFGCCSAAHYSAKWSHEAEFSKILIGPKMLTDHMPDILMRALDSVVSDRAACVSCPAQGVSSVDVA
# MT1-MMP act inh: blocks activation of human MT1-MMP | HT1080 RFP-PRO-GFP cells, GFP/RFP ratio fluorescence, overnight; percent of plate control window, DMSO zero | 360,000 compounds, 0.061% hits | GFP/RFP ratio change, % at 20 µM | AID 651647;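 active means GFP/RFP ratio change of at least 30% with cell ATP level not reduced by more than half and red fluorescence within 50% of control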
#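 Assay system: HT1080 RFP-PRO-GFP cells. Benchmarks: DMSO vehicle wells and RFP-L50D-GFP reporter cell wells. Times: overnight cell settling, then overnight compound exposure, 37 °C, 5% CO2. Compound: 20 µM single dose, 1% DMSO. Read-out basis: GFP/RFP fluorescence ratio.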
# SKN-1 inh: blocks SKN-1 activity in C. elegans. inhibition, % at 21.8 µM. AID 624304. 360,000 compounds, 0.49% hits. C. elegans VP596 Pgst-4::GFP/RFP ratio, acrylamide-induced, 24 h;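 active means interference check ratio from 0.5 to 1.5 plus GFP to RFP signal ratio inhibition reaching or exceeding a fixed threshold, cut at about 30% in these data, passing the limit was not always enough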
# Cneo AK release: causes C. neoformans cell lysis; adenylate kinase release luminescence, 4 h; normalised: neutral wells 0, clomiphene wells 100; lysis activity, % at 15 µM; 360,000 compounds, 0.2% hits; AID 651654;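 active means mean lysis activity across replicates of at least 80%, whatever share of replicates individually reach that level; inactive means mean lysis activity below 80%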
#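 Assay system: C. neoformans cells. Amount: yeast cell density of 5 × 10^6 cells/mL. Technique: AK luminescence. Buffer or medium: YPD. Times: static 4 h at 37 °C with compound, 1 h detection. Dosing: single-point compound dose. Read-out: lysis from increased AK signal.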
# Active calls of the source: *; . = no result shown.
SMILES,hiPSC survival,Ecoli rRNA inh,DAGLB inh,MT1-MMP act inh,SKN-1 inh,Cneo AK release
Cc1ccc(C)c(NC(=O)/C(C#N)=C/c2ccc[nH]2)c1,0,5,-3,2,37*,2
CCN1[C@@H]2Cn3c(ccc(-c4ccccc4F)c3=O)[C@H]1[C@@H](C(=O)N1CCCCC1)[C@@H]2CO,.,0,.,.,.,-1
CCCn1c(SCC(=O)c2ccc3c(c2)OCCO3)n[nH]c1=O,0,-9,0,1,43*,-2
O=C(NCCN1C(=O)C2C3C=CC(C3)C2C1=O)Nc1ccccc1O (stereo not drawn),-1,8,0,1,38*,-2
COc1ccc2cc(C(=O)C3CCCN(C(=O)C4=NN(C)C(=O)CC4)C3)ccc2c1 (stereo not drawn),1,-26*,0,0,10,4
Cc1nn(-c2ccccc2)nc1C(=O)NN,0,0,-28,-2,3,5
COc1cc(/C=N/NS(=O)(=O)c2ccc(C)cc2)ccc1OCc1cccc(C(=O)O)c1,2,-2,3,-8,-11,-3
Cc1ccc2cc(CN(Cc3cccs3)Cc3nnnn3CC3CCCO3)c(=O)[nH]c2c1 (stereo not drawn),2,-29*,3,-1,8,0
C[C@@H]1CN([C@@H](C)CO)C(=O)Cc2cc(NC(=O)CCN3CCOCC3)ccc2O[C@H]1CN(C)C(=O)Nc1ccc(F)cc1,.,7,.,.,.,3
COc1cc2nc(Nc3ccc(C)c(C)c3)nc(N)c2cc1OC,0,-38*,1,8,16,8
CC(=O)C1=C(C)N(Cc2ccccc2)C(=O)N[C@@H]1c1cccc(C(F)(F)F)c1,-1,-21*,0,1,6,1
COc1ccc(NC(=O)COC(=O)Cc2coc3cc(OC)ccc23)c(OC)c1,-1,-34*,-5,6,15,0
C/C(=N\NS(=O)(=O)c1ccc(C(C)(C)C)cc1)c1ccccc1,0,4,-3,0,2,9
O=C(Nc1ccc(Br)cc1Cl)c1cnccn1,-1,13,-2,-5,61*,.
COc1ccc(NC(=O)CN(c2cc(C)cc(C)c2)S(=O)(=O)c2c(C)n[nH]c2C)cc1,1,3,3,-4,2,-1
CCN(CC)CC(=O)Nc1sc(C)c(C)c1C(=O)c1ccc(C)cc1,1,-24*,-9,-5,3,1
C[C@H]1CN([C@@H](C)CO)C(=O)Cc2cc(NC(=O)CCCCCC(=O)Nc3ccccc3N)ccc2O[C@H]1CN(C)C(=O)Nc1ccccc1,.,2,.,.,.,94*
O=C(Nc1nccs1)c1ccc(-c2ccccc2[N+](=O)[O-])o1,-1,-26,-4,1,36*,-14
C[C@@H]1CN([C@@H](C)CO)C(=O)c2cc(C#CCN(C)C)cnc2O[C@@H]1CN(C)C(=O)Cc1ccccc1,.,4,.,.,.,50
COc1cccc(CN2CC3(CN(C(C)=O)C3)c3c(n(C)c4cc(OC)ccc34)[C@@H]2CO)c1,.,-1,.,.,.,.
O=C(CSc1nc2cc(Cl)ccc2o1)NCCc1ccccc1,0,.,-6,1,0,-5
CCN(C(=O)COC(=O)c1cc(-c2cccc3ccccc23)nc2ccccc12)C1CCS(=O)(=O)C1 (stereo not drawn),-1,.,-3,-5,39*,.
COc1cccc(NC(=O)N2CCN(c3nc(-c4cccc(OC)c4)cs3)CC2)c1,-1,-30*,-2,-8,-7,-2
CN1C(=O)c2cc(NC(=O)C3CCOCC3)ccc2OC[C@@H]2O[C@H](CC(=O)O)CC[C@@H]21,.,0,.,.,.,.
CSc1ccc(Cl)c(C(=O)NCc2ccco2)c1,-2,.,-2,4,41*,1
SMILES,hiPSC survival,Ecoli rRNA inh,DAGLB inh,MT1-MMP act inh,SKN-1 inh,Cneo AK release
CCCc1c(C(=O)Nc2ccc(OC)cc2)cnn1-c1ccccc1,0,-24*,-6,-6,6,8
O=C(c1ccc(-c2ccccc2)c(F)c1)C1CCCN(CCCn2cccn2)C1 (stereo not drawn),0,-22*,0,1,-9,0
Cc1[nH]n(-c2cccc(Cl)c2)c(=O)c1C=NCc1ccco1,2,5,-1,2,-1,.
O=C(Nc1ccc(OC(F)F)c(Cl)c1)c1cccc(OC(F)F)c1,-1,.,-4,8,44*,1
C[C@@H]1CN([C@@H](C)CO)C(=O)c2cc(NC(=O)c3ccccc3)ccc2O[C@@H](C)CCCCO[C@H]1CN(C)C(=O)c1ccccc1,.,-4,.,.,.,-1
N/C(=N\OC(=O)c1cccc(Cl)c1)c1cccnc1,-2,.,-4,-5,42*,-4
Nc1nc(Nc2ccccc2)nc(NCc2ccco2)c1[N+](=O)[O-],0,.,-2,-1,7,-9
CCOc1cccc2sc(NC(=O)CCS(=O)(=O)c3ccccc3)nc12,0,-1,-1,-4,-6,-3
CC(=O)C12OC1CC1C3CCC4=CC(=O)CCC4(C)C3CCC12C (stereo not drawn),-1,-23*,-3,3,-3,3
CO[C@H]1CN(C)C(=O)c2ccc(NC(=O)C3CC3)cc2OC[C@H](C)N(Cc2ccc(F)cc2)C[C@@H]1C,.,-3,.,.,.,.
COc1cc2c(cc1OC)C(C)N(C(=O)c1sc(-c3cnccn3)nc1C)CC2 (stereo not drawn),.,-34*,.,.,.,.
Cc1ccc(C)c(C(=O)OCC(=O)Nc2cccc(S(=O)(=O)NC3=NCCCCC3)c2)c1,0,-10,-1,-2,1,0
O=C1CCC(C(=O)OCC(=O)N2N=C3/C(=C\c4ccccc4)CCCC3C2c2ccccc2)N1 (stereo not drawn),-1,-31,0,0,37*,1
COc1ccc(NS(=O)(=O)c2cc(NC(=O)c3ccc(=O)[nH]c3)ccc2N2CCOCC2)cc1,0,-11,-1,1,1,1
Cc1ccc(CC2C(=O)N(c3ccccc3)C(=O)C2C)cc1 (stereo not drawn),1,-4,-3,5,-3,1
C/C=C/c1cnc2c(c1)C(=O)N([C@@H](C)CO)C[C@@H](C)[C@@H](CN(C)C(=O)C1CCCCC1)O2,.,1,.,.,.,105*
COc1ccc(C2CC(c3ccccc3)=NN2S(=O)(=O)c2ccccc2)c(OC)c1 (stereo not drawn),2,5,-1,-6,5,.
c1ccc(CCc2nn3c(Cn4nnc5ccccc54)nnc3s2)cc1,-2,.,0,-2,-2,-1
CCOc1cccc2sc(N(CCCN(C)C)C(=O)c3ccc(S(=O)(=O)N4CCc5ccccc5C4)cc3)nc12,0,-25,-2,-3,-12,32
